Among the data in ChEMBL document CHEMBL4229490, “Cytotoxic and NF-κB and mitochondrial transmembrane potential inhibitory pentacyclic triterpenoids from Syzygium corticosum and their semi-synthetic derivatives” (Bioorg Med Chem, 2018) are IC50 values, retold here.

pIC50: −log10 of the molar value. In brackets after ≈: the same amount, converted by molar mass.

Assay [1] relates to OVCAR-3. The assay can be described thus: Cytotoxicity against human OVCAR3 cells assessed as reduction in cell viability after 72 hrs by CellTiter 96 aqueous one solution assay. Format: functional, cell-based. Conditions: OVCAR-3, 72 h. Summed up:
(§1)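 Cells grown in RPMI 1640 with 10% FBS, penicillin and streptomycin; log-phase cells trypsinized, seeded, left overnight at 37 °C in 5% CO₂, then exposed 72 h to samples diluted from DMSO, with DMSO vehicle and paclitaxel control. Viability read by absorbance. IC50 taken relative to vehicle by nonlinear regression; triplicate, three independent experiments.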

The subject of assay [2] is HT-29. The assay can be described thus: Cytotoxicity against human HT-29 cells assessed as reduction in cell viability after 72 hrs by CellTiter 96 aqueous one solution assay. Format: functional, cell-based. Conditions: HT-29, 72 h. Summed up:
as §1

The subject of assay [3] is MDA-MB-231. Briefly: Cytotoxicity against human MDA-MB-231 cells assessed as reduction in cell viability after 72 hrs by CellTiter 96 aqueous one solution assay. Format: functional, cell-based. As to conditions: MDA-MB-231, 72 h. In short, it runs like this:
as §1

In assay [4] the test system is MDA-MB-435. Briefly: Cytotoxicity against human MDA-MB-435 cells assessed as reduction in cell viability after 72 hrs by CellTiter 96 aqueous one solution assay. Format: functional, cell-based. As to conditions: MDA-MB-435, 72 h. Summed up:
as §1

Assay [5] relates to HT-29. The assay can be described thus: Inhibition of mitochondrial membrane potential in human HT-29 cells after 3 hrs by JC-1 staining based fluorescence assay. Format: functional, cell-based. Conditions: HT-29, 3 h.
The target in assay [6] is Transcription factor p65 (Homo sapiens, UniProt Q04206). Briefly: Inhibition of biotinylated consensus sequence binding to NF-kB p65 in human HeLa nuclear extracts after 3 hrs by ELISA.
Chain of Transcription factor p65 (Q04206 whole entry): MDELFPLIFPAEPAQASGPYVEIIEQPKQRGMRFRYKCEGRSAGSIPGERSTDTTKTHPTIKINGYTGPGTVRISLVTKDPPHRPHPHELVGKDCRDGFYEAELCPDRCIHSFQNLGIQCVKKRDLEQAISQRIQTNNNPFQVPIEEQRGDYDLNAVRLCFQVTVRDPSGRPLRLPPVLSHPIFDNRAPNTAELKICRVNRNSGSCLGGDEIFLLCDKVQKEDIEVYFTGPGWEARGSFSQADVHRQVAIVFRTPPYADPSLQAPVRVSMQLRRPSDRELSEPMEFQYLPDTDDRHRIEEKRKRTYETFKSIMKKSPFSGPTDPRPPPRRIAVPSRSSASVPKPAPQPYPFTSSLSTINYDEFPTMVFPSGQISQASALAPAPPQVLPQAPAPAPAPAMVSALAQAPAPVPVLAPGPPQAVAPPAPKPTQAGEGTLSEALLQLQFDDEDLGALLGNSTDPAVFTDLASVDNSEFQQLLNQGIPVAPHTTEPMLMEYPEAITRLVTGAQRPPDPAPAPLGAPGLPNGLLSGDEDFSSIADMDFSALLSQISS
The subject of assay [7] is DU-145. Briefly: Cytotoxicity against human DU145 cells assessed as reduction in cell viability after 72 hrs by CellTiter 96 aqueous one solution assay. Format: functional, cell-based. As to conditions: DU-145, 72 h.
Assay [8] relates to HeLa. The assay can be described thus: Cytotoxicity against human HeLa cells assessed as reduction in cell viability after 72 hrs by CellTiter 96 aqueous one solution assay. Format: functional, cell-based.

As to `COc1cc(C=O)cc(OC)c1O`, the pIC50 in assay [1], in assay [2], in assay [3] and in assay [4] was < 5.00 each time.
Turning to `CC(=O)/C=C/[C@]12O[C@@]1(C)C[C@@H](O)CC2(C)C`, the negative logarithm of the IC50 (pIC50) in assay [1], in assay [2], in assay [3] and in assay [4] was < 5.00 in each case.
On to `C=C(C)[C@@H]1CC[C@]2(C(=O)OC)CC[C@]3(C(=O)O)[C@H](CC[C@@H]4[C@@]5(C)CC[C@H](O)C(C)(C)[C@@H]5CC[C@]43C)[C@@H]12`, for which the negative logarithm of the IC50 (pIC50) in assay [5] is < 5.00; in assay [2], < 5.00; in assay [6], 5.82; in assay [3] it was < 5.00.
In the case of `CC(=O)CC[C@@H](C1=C[C@@](C)(O)CCC1=O)C(C)C`, the pIC50 in assay [1], in assay [2], in assay [3] and in assay [4] was < 5.00 in each case.
For the compound `C=C(C)[C@@H]1CC[C@]2(C(=O)O)CC[C@]3(CO)[C@H](CC[C@@H]4[C@@]5(C)CC[C@H](O)C(C)(C)[C@@H]5CC[C@]43C)[C@@H]12`, the negative logarithm of the IC50 (pIC50) in assay [5], in assay [1], in assay [2], in assay [6], in assay [3] and in assay [4] was < 5.00 in each case.
For `C=C(C)[C@H](O)CC[C@](C)(O)[C@H]1CC[C@]2(C)[C@@H]1CC[C@@H]1[C@@]3(C)CC[C@H](O)C(C)(C)[C@@H]3CC[C@]12C`, the pIC50 in assay [1], in assay [2], in assay [3] and in assay [4] was < 5.00 each time.
As to `CC1=CC(=O)CC(C)(C)[C@H]1/C=C/[C@@H](C)O`, the pIC50 in assay [1], in assay [2], in assay [3] and in assay [4] was < 5.00 each time.
With `COc1c(C)c(O)c2c(c1C)O[C@H](c1ccc(O)cc1)CC2=O`, the pIC50 in assay [1] was < 5.00; in assay [2], < 5.00; in assay [3], < 5.00; in assay [4] it was 5.22.
As to `C[C@H]1[C@H](C)CC[C@]2(C(=O)O)CC[C@]3(C)C(=CC[C@@H]4[C@@]5(C)CC[C@H](OC(=O)c6ccc(Cl)cc6)C(C)(C)[C@@H]5CC[C@]43C)[C@H]12`, the pIC50 in assay [5], in assay [2], in assay [6] and in assay [3] was < 5.00 in each case.
As for `COc1c(O)cc2c(=O)oc3c4c(cc5c(=O)oc1c2c35)OCO4`, the pIC50 in assay [5], in assay [1], in assay [2], in assay [3] and in assay [4] was < 5.00 throughout.
With `COc1c(OC)c2oc(=O)c3cc4c(c5oc(=O)c(c1OC)c2c53)OCO4`, the pIC50 in assay [5], in assay [1], in assay [2], in assay [6] and in assay [4] was < 5.00 throughout.
`C=C(C)[C@@H]1CC[C@]2(C(=O)O)CC[C@]3(C)[C@H](CC[C@@H]4[C@@]5(C)C[C@@H](O)[C@H](OC(=O)/C=C/c6ccc(O)cc6)C(C)(C)[C@@H]5CC[C@]43C)[C@@H]12`: the pIC50 in assay [5] is < 5.00; in assay [1], < 5.00; in assay [2], < 5.00; in assay [6] it was 5.33; in assay [3], < 5.00; in assay [4], < 5.00.
With `C=C(C)[C@@H]1CC[C@]2(C(=O)O)CC[C@]3(C(=O)O)[C@H](CC[C@@H]4[C@@]5(C)CC[C@H](O)C(C)(C)[C@@H]5CC[C@]43C)[C@@H]12`, the pIC50 in assay [5], in assay [1], in assay [2], in assay [6], in assay [3] and in assay [4] was < 5.00 throughout.
With `C=C(C)[C@@H]1CC[C@]2(C(=O)O)CC[C@]3(C)[C@H](CC[C@@H]4[C@@]5(C)CC[C@H](OC(=O)/C=C/c6ccc(O)c(OC)c6)C(C)(C)[C@@H]5CC[C@]43C)[C@@H]12`, the pIC50 was 6.29 in assay [5], < 5.00 in assay [2], 5.27 in assay [6] and < 5.00 in assay [3].
Take `COc1cc2c(=O)oc3c(OC)c(O)cc4c(=O)oc(c1OC)c2c34`: the negative-log IC50 (pIC50) in assay [5] was < 5.00; in assay [1], < 5.00; in assay [2] it was < 5.00; in assay [6] it was 5.80; in assay [4], < 5.00.
Consider `CC(=O)/C=C/[C@@]1(O)C(C)=CC(=O)CC1(C)C`, for which the pIC50 in assay [5], in assay [1], in assay [2] and in assay [4] was < 5.00 each time.
Consider `C=C(C)[C@@H]1CC[C@]2(C(=O)O)CC[C@]3(C)[C@H](CC[C@@H]4[C@@]5(C)C[C@@H](O)[C@H](O)C(C)(C)[C@@H]5CC[C@]43C)[C@@H]12` [ALPHITOLIC ACID], for which the negative-log IC50 (pIC50) in assay [5] is < 5.00; in assay [1] it was < 5.00; in assay [2], < 5.00; in assay [6], 5.06; in assay [3], < 5.00; in assay [4], < 5.00.
In the case of `C=C(C)[C@@H]1CC[C@]2(C(=O)O)CC[C@]3(C)[C@H](CC[C@@H]4[C@@]5(C)CC[C@H](O)C(C)(C)[C@@H]5CC[C@]43C)[C@@H]12` [BETULINIC ACID], the results for the pIC50 in assay [5], in assay [2] and in assay [3] were 5.46, < 5.00 and < 5.00, respectively.
`C=C(C)[C@@H]1CC[C@]2(CO)CC[C@]3(C)[C@H](CC[C@@H]4[C@@]5(C)CC[C@H](O)C(C)(C)[C@@H]5CC[C@]43C)[C@@H]12` [BETULIN]: the pIC50 in assay [5] was < 5.00; in assay [1], < 5.00; in assay [2], < 5.00; in assay [6], 5.06; in assay [3], < 5.00; in assay [4], < 5.00.
With `CC1=CC(=O)CC(C)(C)[C@@]1(O)/C=C/[C@@H](C)O` [BLUMENOL A], the pIC50 in assay [5], in assay [1], in assay [2], in assay [6], in assay [3] and in assay [4] was < 5.00 each time.
In the case of `CC1(C)CC[C@]2(CO)CC[C@]3(C)C(=CC[C@@H]4[C@@]5(C)CC[C@H](O)C(C)(C)[C@@H]5CC[C@]43C)[C@@H]2C1` [ERYTHRODIOL], the pIC50 in assay [5], in assay [1], in assay [2], in assay [6], in assay [3] and in assay [4] was < 5.00 in each case.
In the case of `CC1(C)C[C@H](O)C[C@@]2(C)OC(=O)C=C12` [LOLIOLIDE], the pIC50 in assay [5], in assay [1], in assay [2], in assay [6], in assay [3] and in assay [4] was < 5.00 in each case.
In the case of `CC1(C)CC[C@]2(C(=O)O)CC[C@]3(C)C(=CC[C@@H]4[C@@]5(C)CC[C@H](O)C(C)(C)[C@@H]5CC[C@]43C)[C@@H]2C1` [OLEANOLIC_ACID], the pIC50 in assay [5] is < 5.00; in assay [1], < 5.00; in assay [2], < 5.00; in assay [6], 5.62; in assay [3], < 5.00; in assay [4], < 5.00.
Take `CC(=O)O[C@H]1C(=O)[C@@]2(C)[C@H]([C@H](OC(=O)c3ccccc3)[C@]3(O)C[C@H](OC(=O)[C@H](O)[C@@H](NC(=O)c4ccccc4)c4ccccc4)C(C)=C1C3(C)C)[C@]1(OC(C)=O)CO[C@@H]1C[C@@H]2O` [PACLITAXEL]: the pIC50 is 7.89 in assay [1], 8.05 in assay [2], 7.77 in assay [3] and 7.89 in assay [4].
Turning to `COc1c(C)c(O)c2c(=O)cc(-c3ccc(O)cc3)oc2c1C` [SIDEROXYLIN], the pIC50 in assay [5], in assay [1], in assay [2], in assay [6], in assay [3] and in assay [4] was < 5.00 in each case.
As for `C[C@H]1[C@H](C)CC[C@]2(C(=O)O)CC[C@]3(C)C(=CC[C@@H]4[C@@]5(C)CC[C@H](O)C(C)(C)[C@@H]5CC[C@]43C)[C@H]12` [URSOLIC ACID], the pIC50 in assay [5] was 5.46; in assay [6], 7.51; in assay [3], 5.23. The IC50 in assay [7] is 11.1 to 13.1 µg/mL (≈ 24.3 to 28.7 µM); in assay [2], 11.1 µg/mL; in assay [8], 11.1 to 13.1 µg/mL (≈ 24.3 to 28.7 µM); in assay [4] it was 13.1 µg/mL.
On to `C[C@H]1[C@H](C)CC[C@]2(CO)CC[C@]3(C)C(=CC[C@@H]4[C@@]5(C)CC[C@H](O)C(C)(C)[C@@H]5CC[C@]43C)[C@H]12` [UVAOL], for which the pIC50 in assay [5], in assay [1], in assay [2], in assay [6], in assay [3] and in assay [4] was < 5.00 each time.
